Series [1] has as its target Sodium-dependent serotonin transporter (Homo sapiens, UniProt P31645). Kind of series: Binding affinity to human SERT.
In series [2] the target is Sodium-dependent noradrenaline transporter (Homo sapiens, UniProt P23975). Briefly: Binding affinity to human NET.
The target of series [3] is Sodium-dependent dopamine transporter (Homo sapiens, UniProt Q01959). Kind of series: Binding affinity to human DAT.
Series [4] addresses T1, 5-hydroxytryptamine receptor 1A (Homo sapiens, UniProt P08908).
T1 sequence (P08908 whole entry): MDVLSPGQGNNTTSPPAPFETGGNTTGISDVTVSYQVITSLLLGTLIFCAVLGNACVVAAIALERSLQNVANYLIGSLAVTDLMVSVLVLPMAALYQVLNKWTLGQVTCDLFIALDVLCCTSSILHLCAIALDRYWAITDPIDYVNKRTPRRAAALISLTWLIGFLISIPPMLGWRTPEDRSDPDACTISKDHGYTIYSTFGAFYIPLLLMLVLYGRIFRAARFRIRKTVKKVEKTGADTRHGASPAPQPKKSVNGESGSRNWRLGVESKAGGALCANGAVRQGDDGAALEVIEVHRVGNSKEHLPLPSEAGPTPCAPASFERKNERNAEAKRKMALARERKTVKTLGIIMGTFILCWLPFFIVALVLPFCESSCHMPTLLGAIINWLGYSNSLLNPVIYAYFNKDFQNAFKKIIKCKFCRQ
Kind of series: Binding affinity to 5HT1A receptor.

Series [5] deals with 5-hydroxytryptamine receptor 1B (Homo sapiens, UniProt P28222). Kind of series: Binding affinity to 5HT1B receptor.
Chain of 5-hydroxytryptamine receptor 1B (P28222 whole entry): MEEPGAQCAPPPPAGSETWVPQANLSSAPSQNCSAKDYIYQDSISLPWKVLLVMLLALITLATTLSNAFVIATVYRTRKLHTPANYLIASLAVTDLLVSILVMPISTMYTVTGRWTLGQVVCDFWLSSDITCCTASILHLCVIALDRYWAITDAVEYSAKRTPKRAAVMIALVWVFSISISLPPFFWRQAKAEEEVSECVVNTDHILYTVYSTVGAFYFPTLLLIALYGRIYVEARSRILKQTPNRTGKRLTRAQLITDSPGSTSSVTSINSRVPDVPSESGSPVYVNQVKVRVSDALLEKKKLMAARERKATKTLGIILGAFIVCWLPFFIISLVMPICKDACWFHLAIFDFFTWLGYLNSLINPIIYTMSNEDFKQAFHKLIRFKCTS
In series [6] the target is 5-hydroxytryptamine receptor 2A (Homo sapiens, UniProt P28223). Kind of series: Binding affinity to 5HT2A receptor.
Chain of 5-hydroxytryptamine receptor 2A (P28223 whole entry): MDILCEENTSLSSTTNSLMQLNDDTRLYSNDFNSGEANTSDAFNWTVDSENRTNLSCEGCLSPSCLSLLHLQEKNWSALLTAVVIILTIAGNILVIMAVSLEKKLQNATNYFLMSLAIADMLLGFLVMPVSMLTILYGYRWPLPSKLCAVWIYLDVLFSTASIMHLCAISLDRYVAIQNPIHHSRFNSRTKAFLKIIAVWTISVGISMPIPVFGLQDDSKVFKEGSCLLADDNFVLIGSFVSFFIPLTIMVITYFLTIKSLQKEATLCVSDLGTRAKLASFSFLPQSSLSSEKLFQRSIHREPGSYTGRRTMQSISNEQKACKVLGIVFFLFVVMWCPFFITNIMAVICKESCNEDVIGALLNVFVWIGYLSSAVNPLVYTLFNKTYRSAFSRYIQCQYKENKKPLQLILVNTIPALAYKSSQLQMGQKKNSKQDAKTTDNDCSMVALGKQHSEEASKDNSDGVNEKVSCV
Series [7] addresses 5-hydroxytryptamine receptor 2B (Homo sapiens, UniProt P41595). Kind of series: Binding affinity to 5HT2B receptor.
Series [8] concerns the target T2, 5-hydroxytryptamine receptor 2C (Homo sapiens, UniProt P28335).
T2 sequence (P28335 whole entry): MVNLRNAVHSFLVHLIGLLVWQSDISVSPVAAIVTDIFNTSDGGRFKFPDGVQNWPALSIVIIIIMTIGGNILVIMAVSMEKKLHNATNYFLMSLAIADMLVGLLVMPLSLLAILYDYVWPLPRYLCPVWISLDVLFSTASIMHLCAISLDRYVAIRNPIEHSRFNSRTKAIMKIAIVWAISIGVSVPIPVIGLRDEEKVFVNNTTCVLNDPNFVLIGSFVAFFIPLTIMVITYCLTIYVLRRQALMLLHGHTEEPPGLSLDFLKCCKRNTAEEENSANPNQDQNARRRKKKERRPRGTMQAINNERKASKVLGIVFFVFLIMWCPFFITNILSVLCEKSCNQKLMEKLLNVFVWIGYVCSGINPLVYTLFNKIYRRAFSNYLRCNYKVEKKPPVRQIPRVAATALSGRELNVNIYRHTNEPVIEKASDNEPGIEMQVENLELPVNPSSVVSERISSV
Briefly: Binding affinity to 5HT2C receptor.

Series [9] addresses 5-hydroxytryptamine receptor 4 (Homo sapiens, UniProt Q13639). Kind of series: Binding affinity to 5HT4 receptor.
Series [10] concerns the target 5-hydroxytryptamine receptor 5A (Homo sapiens, UniProt P47898). Briefly: Binding affinity to 5HT5A receptor.
The target in series [11] is 5-hydroxytryptamine receptor 6 (Homo sapiens, UniProt P50406). Briefly: Binding affinity to 5HT6 receptor.
Chain of 5-hydroxytryptamine receptor 6 (P50406 whole entry): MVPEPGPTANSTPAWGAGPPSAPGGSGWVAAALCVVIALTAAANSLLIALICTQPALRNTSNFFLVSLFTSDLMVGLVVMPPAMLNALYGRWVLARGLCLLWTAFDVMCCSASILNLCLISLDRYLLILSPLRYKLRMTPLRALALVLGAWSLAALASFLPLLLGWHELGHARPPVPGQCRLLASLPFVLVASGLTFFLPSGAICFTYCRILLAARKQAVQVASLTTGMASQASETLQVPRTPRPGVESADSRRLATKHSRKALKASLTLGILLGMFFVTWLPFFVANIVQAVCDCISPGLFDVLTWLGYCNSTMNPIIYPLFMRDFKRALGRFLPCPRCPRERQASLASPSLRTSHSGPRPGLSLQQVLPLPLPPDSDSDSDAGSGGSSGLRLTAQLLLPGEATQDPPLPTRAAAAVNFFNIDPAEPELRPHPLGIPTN
Series [12] deals with 5-hydroxytryptamine receptor 7 (Homo sapiens, UniProt P34969). Briefly: Binding affinity to 5HT7 receptor.
Chain of 5-hydroxytryptamine receptor 7 (P34969 whole entry): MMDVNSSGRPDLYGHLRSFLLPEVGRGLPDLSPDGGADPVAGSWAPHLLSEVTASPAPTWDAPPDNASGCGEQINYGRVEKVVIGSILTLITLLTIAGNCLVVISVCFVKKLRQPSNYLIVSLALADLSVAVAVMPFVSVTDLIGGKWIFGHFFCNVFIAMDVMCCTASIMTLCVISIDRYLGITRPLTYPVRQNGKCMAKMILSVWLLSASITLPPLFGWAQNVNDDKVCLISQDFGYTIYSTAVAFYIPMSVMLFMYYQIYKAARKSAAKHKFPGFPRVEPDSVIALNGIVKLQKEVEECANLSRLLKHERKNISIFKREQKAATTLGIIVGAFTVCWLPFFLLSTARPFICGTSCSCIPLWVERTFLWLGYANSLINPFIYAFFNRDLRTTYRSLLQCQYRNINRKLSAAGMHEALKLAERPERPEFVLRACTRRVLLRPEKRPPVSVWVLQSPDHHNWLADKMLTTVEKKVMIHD
The target in series [13] is D(1A) dopamine receptor (Homo sapiens, UniProt P21728). Briefly: Binding affinity to dopamine D1.
For series [14], the target named is D(2) dopamine receptor (Homo sapiens, UniProt P14416). Kind of series: Binding affinity to dopamine D2.
Chain of D(2) dopamine receptor (P14416 whole entry): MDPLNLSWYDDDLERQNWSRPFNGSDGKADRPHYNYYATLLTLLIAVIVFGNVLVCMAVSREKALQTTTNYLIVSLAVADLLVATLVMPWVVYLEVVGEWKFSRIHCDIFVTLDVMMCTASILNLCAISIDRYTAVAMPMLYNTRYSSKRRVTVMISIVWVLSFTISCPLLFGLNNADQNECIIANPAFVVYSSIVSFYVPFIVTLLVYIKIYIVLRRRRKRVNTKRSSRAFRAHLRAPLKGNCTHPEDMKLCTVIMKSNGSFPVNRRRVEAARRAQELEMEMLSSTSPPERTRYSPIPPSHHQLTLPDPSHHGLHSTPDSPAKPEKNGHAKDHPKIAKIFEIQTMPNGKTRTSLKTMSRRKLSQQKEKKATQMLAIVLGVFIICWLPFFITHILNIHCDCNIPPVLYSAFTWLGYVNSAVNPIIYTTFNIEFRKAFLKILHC
Series [15] concerns Rattus norvegicus. Kind of series: Increase in extracellular serotonin levels in po dosed rat frontal cortex. The class given is functional, organism-based. The method in brief: (§1)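 In vivo microdialysis in rat frontal cortex measuring extracellular serotonin. Oral doses were 1 and 3 mg/kg, with a reference SSRI at 5 mg/kg po; an iv arm used 1.0 mg/kg. Change is expressed as percent increase over vehicle-treated controls, with significance tested against vehicle.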

Series [16] concerns Rattus norvegicus. Briefly: Increase in extracellular serotonin levels in rat frontal cortex at 3 mg/kg, po by microdialysis method relative to untreated control. The series is classed as functional. Put shortly: as §1
The subject of series [17] is Rattus norvegicus. Kind of series: Increase in extracellular serotonin levels in rat frontal cortex at 5 mg/kg, po by microdialysis method relative to untreated control. The series is classed as functional, organism-based. Further details: dose 5 mg/kg. The method in brief: as §1
Series [18] relates to Brain. Briefly: Drug concentration in rat brain at 3 mg/kg, po after 2 hrs by microdialysis method. The series is classed as ADME, organism-based. Further details: dose 3 mg/kg, route oral. Conditions: in vivo. Put shortly: (§2)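 Rats dosed orally at 3 mg/kg as part of the frontal-cortex microdialysis experiments. Drug levels in brain and plasma sampled at 2 h after dosing. Oral bioavailability, Tmax and half-life are reported from the same oral 3 mg/kg dosing in rat.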

A short description of series [19]: Drug concentration in rat plasma at 3 mg/kg, po after 2 hrs by microdialysis method. The class given is ADME, organism-based. Also on record: dose 3 mg/kg, route oral. The method in brief:
as §2

Series [20] is described as follows: Oral bioavailability in rat plasma at 3 mg/kg by microdialysis method. The series is classed as ADME, organism-based. The method in brief: as §2
Series [21] in a line: Tmax in rat at 3 mg/kg, po by microdialysis method. Further details: dose 3 mg/kg, route oral. The class given is ADME, organism-based. Conditions: in vivo. Put shortly:
as §2

Series [22] is described as follows: Half life in rat at 3 mg/kg, po by microdialysis method. Particulars: in vivo. The series is classed as ADME, organism-based. Also on record: dose 3 mg/kg, route oral. Put shortly:
as §2

Calls of active or inactive are those of the source. Where only a bound is given, the exact number is not on record here.

Chain of Sodium-dependent serotonin transporter (P31645 whole entry): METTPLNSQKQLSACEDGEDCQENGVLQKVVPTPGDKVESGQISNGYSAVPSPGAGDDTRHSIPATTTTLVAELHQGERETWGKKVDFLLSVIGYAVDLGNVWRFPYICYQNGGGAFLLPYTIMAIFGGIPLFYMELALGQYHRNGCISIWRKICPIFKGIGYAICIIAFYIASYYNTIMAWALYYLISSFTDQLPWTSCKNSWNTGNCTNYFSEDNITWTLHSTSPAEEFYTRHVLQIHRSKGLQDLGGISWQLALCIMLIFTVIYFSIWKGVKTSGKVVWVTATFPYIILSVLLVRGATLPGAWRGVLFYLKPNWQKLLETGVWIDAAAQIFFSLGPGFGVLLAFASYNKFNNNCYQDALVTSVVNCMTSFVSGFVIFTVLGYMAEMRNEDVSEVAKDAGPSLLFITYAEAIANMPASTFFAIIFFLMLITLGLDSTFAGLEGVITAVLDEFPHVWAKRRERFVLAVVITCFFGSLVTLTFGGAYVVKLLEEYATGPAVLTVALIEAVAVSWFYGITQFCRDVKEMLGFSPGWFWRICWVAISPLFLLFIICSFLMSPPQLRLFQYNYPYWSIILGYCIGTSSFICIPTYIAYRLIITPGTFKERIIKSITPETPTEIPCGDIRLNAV
Chain of 5-hydroxytryptamine receptor 2B (P41595 whole entry): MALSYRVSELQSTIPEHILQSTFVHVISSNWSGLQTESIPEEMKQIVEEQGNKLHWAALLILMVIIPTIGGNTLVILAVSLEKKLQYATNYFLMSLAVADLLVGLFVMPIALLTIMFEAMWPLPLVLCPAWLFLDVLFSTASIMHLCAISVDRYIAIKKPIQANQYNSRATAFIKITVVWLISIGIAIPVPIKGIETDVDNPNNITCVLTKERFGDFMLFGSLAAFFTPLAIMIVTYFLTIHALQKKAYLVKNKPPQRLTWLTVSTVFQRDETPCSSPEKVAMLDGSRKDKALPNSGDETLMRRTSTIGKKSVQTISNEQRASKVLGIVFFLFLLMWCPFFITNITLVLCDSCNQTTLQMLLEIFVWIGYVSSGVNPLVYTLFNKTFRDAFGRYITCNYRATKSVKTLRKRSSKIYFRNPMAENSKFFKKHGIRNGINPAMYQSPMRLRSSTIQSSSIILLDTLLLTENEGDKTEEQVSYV
Chain of Sodium-dependent noradrenaline transporter (P23975 whole entry): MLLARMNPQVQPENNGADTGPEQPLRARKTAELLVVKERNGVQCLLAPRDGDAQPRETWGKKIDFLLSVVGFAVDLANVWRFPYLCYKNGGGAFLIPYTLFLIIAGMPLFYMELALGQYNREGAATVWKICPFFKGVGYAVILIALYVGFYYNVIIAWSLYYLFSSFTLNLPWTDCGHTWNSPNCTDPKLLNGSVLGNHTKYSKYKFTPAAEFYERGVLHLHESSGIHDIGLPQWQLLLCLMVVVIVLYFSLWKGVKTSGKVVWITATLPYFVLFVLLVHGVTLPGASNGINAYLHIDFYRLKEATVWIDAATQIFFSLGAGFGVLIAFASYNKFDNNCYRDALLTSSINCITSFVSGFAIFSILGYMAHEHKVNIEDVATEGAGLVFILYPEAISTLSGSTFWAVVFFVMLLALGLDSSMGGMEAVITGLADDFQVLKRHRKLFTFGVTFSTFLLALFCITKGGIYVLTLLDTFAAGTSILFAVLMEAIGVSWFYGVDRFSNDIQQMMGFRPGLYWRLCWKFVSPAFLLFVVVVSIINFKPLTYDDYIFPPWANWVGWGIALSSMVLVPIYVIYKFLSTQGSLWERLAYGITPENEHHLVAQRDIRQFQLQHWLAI
Chain of Sodium-dependent dopamine transporter (Q01959 whole entry): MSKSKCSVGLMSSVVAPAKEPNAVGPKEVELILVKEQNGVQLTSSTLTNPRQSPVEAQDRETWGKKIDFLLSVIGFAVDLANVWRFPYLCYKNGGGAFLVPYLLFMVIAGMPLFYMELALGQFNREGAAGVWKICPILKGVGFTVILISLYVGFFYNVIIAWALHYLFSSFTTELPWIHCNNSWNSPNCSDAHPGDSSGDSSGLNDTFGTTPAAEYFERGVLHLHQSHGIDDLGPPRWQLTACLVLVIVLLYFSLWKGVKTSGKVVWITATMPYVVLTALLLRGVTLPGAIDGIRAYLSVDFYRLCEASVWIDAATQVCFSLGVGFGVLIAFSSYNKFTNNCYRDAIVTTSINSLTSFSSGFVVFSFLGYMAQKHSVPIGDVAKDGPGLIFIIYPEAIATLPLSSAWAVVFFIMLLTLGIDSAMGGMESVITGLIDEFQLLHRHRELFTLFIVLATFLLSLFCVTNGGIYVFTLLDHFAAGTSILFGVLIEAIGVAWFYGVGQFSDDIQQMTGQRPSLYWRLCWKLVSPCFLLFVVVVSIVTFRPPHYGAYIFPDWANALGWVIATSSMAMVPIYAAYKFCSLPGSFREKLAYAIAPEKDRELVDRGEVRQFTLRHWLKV
Chain of 5-hydroxytryptamine receptor 4 (Q13639 whole entry): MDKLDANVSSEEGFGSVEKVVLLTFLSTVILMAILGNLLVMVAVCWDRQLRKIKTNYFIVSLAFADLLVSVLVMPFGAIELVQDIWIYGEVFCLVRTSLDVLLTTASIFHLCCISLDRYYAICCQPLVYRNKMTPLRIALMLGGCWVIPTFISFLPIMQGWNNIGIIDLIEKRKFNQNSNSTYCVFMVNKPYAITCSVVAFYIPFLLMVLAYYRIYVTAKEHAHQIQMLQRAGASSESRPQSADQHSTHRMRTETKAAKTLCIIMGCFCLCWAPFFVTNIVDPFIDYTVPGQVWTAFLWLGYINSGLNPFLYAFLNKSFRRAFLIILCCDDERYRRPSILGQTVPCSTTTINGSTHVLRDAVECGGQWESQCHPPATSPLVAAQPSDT

The term IC50 denotes the midpoint of a concentration-inhibition curve. Higher therefore signals a need for much substance. In series [1], `CCN(C)C1CCC(c2c[nH]c3ccc(C#N)cc23)C1` (stereo not drawn) returned an IC50 of 1.6 nM.
The compound `Fc1ccc2[nH]cc(C3CCC(N4CCCC4)C3)c2c1` (stereo not drawn) displayed an IC50 in [1] of 2.9 nM.
The same measure, in the same setting: to `CN(C)C1CCC(c2c[nH]c3c(F)cccc23)C1` (stereo not drawn) belongs 3.3 nM; to `CN(C)C1CCC(c2c[nH]c3c(Cl)cccc23)C1` (stereo not drawn), 1.4 nM.
Turning to `CN(C)[C@H]1CC[C@H](c2c[nH]c3ccc(F)cc23)C1`, in series [1], the IC50 amounted to 5.9 nM.
Still for that read-out and setting: in the case of `N#Cc1ccc2[nH]cc(C3CCC(N4CCCC4)C3)c2c1` (stereo not drawn) it was 3 nM; in that of `N#Cc1ccc2[nH]cc(C3CCC(NCc4ccccc4)C3)c2c1` (stereo not drawn), 15 nM.
In turn, `CN(C)[C@@H]1CC[C@@H](c2c[nH]c3ccc(C#N)cc23)C1` showed an IC50 in series [1] of 1.3 nM.
In turn, `N#Cc1ccc2[nH]cc(C3CCC(N4Cc5ccccc5C4)C3)c2c1` (stereo not drawn) displayed an IC50 in [1] of 6.8 nM.
The same measure, in the same setting: to `CN(C)C1CCC(c2c[nH]c3cccc(Br)c23)C1` (stereo not drawn) belongs 5.3 nM.
With `CCN(CC)C1CCC(c2c[nH]c3ccc(C#N)cc23)C1` (stereo not drawn), the IC50 in [1] was determined as 6.2 nM.
Still for that read-out and setting: to `N#Cc1ccc2[nH]cc(C3CCC(N4CCCCC4)C3)c2c1` (stereo not drawn) belongs 65 nM.
Still for that read-out and setting: in the case of `CN(C)C1CCC(c2c[nH]c3cc(F)ccc23)C1` (stereo not drawn) it was 5.1 nM; in that of `CCN(C)C1CCC(c2c[nH]c3ccc(F)cc23)C1` (stereo not drawn), 3.7 nM; in that of `CCNC1CCC(c2c[nH]c3ccc(C#N)cc23)C1` (stereo not drawn), 6.6 nM.
On the same count and under the same terms, in the case of `CN(C)[C@@H]1CC[C@@H](c2c[nH]c3ccc(F)cc23)C1` it was 2.8 nM.
Consider `CN(C)C1CCC(c2c[nH]c3cccc(F)c23)C1` (stereo not drawn), for which, in series [1], the IC50 was determined as 31 nM.
The same measure, in the same setting: to `CN(C)[C@H]1CC[C@H](c2c[nH]c3ccc(C#N)cc23)C1` belongs 0.97 nM.
On the same count and under the same terms, in the case of `CN(C)C1CCC(c2c[nH]c3cc(Br)ccc23)C1` (stereo not drawn) it was 9.6 nM.
In [1], `CN(C)C1CCC(c2c[nH]c3ccc(C#N)cc23)C1` (stereo not drawn) displayed an IC50 of 0.48 nM.
`CN(C)[C@H]1CC[C@@H](c2c[nH]c3ccc(C#N)cc23)C1` displayed an IC50 in [1] of 0.38 nM.
In the case of `CN(Cc1ccccc1)C1CCC(c2c[nH]c3ccc(C#N)cc23)C1` (stereo not drawn), in series [1], the IC50 came out at 5.3 nM.
By bioavailability is commonly meant dose-corrected exposure relative to a reference, in per cent. As usually defined, the Tmax is the time from dosing to the highest level. What is called half-life is the time needed for the level to fall by half in the phase considered. Low readings indicate fast loss, high ones slow loss. As for `CN(C)[C@@H]1CC[C@H](c2c[nH]c3ccc(C#N)cc23)C1`, the IC50 was 0.22 nM in series [1]; 6900 nM in [2]; 1300 nM in series [3]; 1300 nM in [4]; 340 nM in series [5]; 840 nM in [6]. In addition, the IC50 is above 10000 nM in [7]; above 10000 nM in series [8]; above 30000 nM in series [9]; above 1000 nM in series [10]; 37 nM in series [11]; above 1000 nM in series [12]. In addition, the IC50 is 7200 nM in series [13] and above 30000 nM in [14]. The values for the Activity result in [15] and in [16] were “Dose-dependent effect” and 150%, respectively. The outcome in series [17] was Active. The Drug uptake in [18] is 1000 nM. In series [19], this compound had a concentration at 2 h of 820 nM. For the same compound, the bioavailability in series [20] was 51%. The Tmax in series [21] was 60 min. Besides, the half-life in series [22] is 33 min.
`CN(C)[C@@H]1CC[C@H](c2c[nH]c3ccc(F)cc23)C1` (single isomer, unassigned) had an IC50 in [1] of 2.4 nM.
Still for that read-out and setting: in the case of `N#Cc1ccc2[nH]cc(C3CCC(N)C3)c2c1` (stereo not drawn) it was 32 nM; in that of `CN(C)C1CCC(c2c[nH]c3ccc(F)cc23)C1` (stereo not drawn), 1.7 nM.
Same read-out and setting: in the case of `CN(C)C1CCC(c2c[nH]c3ccc(Cl)cc23)C1` (stereo not drawn) it was 3 nM; in that of `CN(C)C1CCC(c2c[nH]c3cc(Cl)ccc23)C1` (stereo not drawn), 6.5 nM; in that of `CNC1CCC(c2c[nH]c3ccc(C#N)cc23)C1` (stereo not drawn), 8.5 nM.
The same measure, in the same setting: in the case of `N#Cc1ccc2[nH]cc(C3CCC(N4CCc5ccccc5C4)C3)c2c1` (stereo not drawn) it was 6.5 nM.
Take `N#Cc1ccc2[nH]cc(C3CCC(N4CCOCC4)C3)c2c1` (stereo not drawn): the IC50 in [1] is 110 nM.
For `CCCNC1CCC(c2c[nH]c3ccc(C#N)cc23)C1` (stereo not drawn), in series [1], the IC50 worked out at 30 nM.
In series [1], `N#Cc1ccc2[nH]cc(C3CCC(NCCc4ccccc4)C3)c2c1` (stereo not drawn) registered an IC50 of 10 nM.
On to `CN(CCc1ccccc1)C1CCC(c2c[nH]c3ccc(C#N)cc23)C1` (stereo not drawn), for which the IC50 in series [1] was 6.2 nM.
Same read-out and setting: in the case of `CCN(CC)C1CCC(c2c[nH]c3ccc(F)cc23)C1` (stereo not drawn) it was 7.3 nM.
Same read-out and setting: in the case of `CN(C)C1CCC(c2c[nH]c3ccc(Br)cc23)C1` (stereo not drawn) it was 4.3 nM; in that of `CN(C)C1CCC(c2c[nH]c3c(Br)cccc23)C1` (stereo not drawn), 1.6 nM.

The record behind these values is ChEMBL document CHEMBL1275372, “Conformationally restricted homotryptamines. Part 7: 3-cis-(3-aminocyclopentyl)indoles as potent selective serotonin reuptake inhibitors” (J Med Chem, 2010).
